{"source": "ChEMBL document CHEMBL4433220", "about": "“Identification of the 2-Benzoxazol-2-yl-phenol Scaffold as New Hit for JMJD3 Inhibition” (ACS Med Chem Lett, 2019)", "key": {"[1]": {"molecular_target": "T1, Lysine-specific demethylase 6B (Homo sapiens, UniProt O15054)", "T1 sequence (O15054 whole entry)": "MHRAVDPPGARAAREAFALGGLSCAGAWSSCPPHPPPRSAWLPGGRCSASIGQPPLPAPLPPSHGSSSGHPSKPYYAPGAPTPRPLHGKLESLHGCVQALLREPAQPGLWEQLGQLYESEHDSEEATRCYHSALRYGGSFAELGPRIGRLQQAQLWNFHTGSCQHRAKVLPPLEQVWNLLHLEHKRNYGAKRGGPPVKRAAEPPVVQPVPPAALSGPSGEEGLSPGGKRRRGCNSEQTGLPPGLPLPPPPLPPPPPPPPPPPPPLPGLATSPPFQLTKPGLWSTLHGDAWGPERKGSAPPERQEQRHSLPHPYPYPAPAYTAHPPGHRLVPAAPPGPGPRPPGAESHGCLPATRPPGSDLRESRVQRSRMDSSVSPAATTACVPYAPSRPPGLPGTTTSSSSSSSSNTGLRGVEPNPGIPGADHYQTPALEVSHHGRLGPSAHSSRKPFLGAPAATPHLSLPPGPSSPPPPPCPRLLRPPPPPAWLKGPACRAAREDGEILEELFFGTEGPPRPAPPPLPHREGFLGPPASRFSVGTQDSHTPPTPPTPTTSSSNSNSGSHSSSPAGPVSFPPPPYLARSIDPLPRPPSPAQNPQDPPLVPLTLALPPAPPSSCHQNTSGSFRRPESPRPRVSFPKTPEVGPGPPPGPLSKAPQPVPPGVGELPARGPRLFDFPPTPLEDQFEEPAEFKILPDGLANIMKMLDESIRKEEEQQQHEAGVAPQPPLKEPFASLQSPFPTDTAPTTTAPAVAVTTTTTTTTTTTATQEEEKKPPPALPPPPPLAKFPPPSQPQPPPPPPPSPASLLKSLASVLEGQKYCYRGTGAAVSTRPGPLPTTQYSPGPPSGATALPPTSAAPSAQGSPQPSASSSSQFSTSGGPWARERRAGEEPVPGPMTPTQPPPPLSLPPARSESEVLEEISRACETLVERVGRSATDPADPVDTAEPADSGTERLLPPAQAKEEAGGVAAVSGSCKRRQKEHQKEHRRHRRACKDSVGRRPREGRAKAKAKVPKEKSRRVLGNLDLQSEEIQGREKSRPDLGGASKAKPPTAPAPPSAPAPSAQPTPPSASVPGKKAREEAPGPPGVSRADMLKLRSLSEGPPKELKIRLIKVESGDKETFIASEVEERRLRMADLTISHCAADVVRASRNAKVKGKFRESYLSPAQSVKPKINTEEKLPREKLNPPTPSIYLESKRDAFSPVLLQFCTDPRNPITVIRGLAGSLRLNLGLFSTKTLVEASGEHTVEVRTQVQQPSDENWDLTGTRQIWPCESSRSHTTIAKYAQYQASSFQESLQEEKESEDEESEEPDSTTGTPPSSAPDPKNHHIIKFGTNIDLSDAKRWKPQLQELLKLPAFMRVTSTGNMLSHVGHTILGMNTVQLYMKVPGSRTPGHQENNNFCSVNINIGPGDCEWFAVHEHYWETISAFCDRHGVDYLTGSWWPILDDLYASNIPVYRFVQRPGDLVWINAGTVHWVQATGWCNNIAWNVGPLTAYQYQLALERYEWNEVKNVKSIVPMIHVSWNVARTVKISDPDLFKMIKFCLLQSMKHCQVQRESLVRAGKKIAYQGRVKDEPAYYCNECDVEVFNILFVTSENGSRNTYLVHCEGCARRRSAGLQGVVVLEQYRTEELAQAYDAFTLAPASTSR", "assay": "Inhibition of recombinant human JMJD3 expressed in baculovirus infected Sf9 cells at 25 uM using biotinylated histone H3 peptide as substrate incubated for 15 mins followed by substrate addition and measured after 60 mins by AlphaScreen assay relative to control", "method_in_brief": "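JMJD3 demethylase activity measured by AlphaScreen with compound at 25 μM; means ± SEM, n = 3.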"}, "[2]": {"molecular_target": "T1, Lysine-specific demethylase 6B", "assay": "Inhibition of recombinant human JMJD3 expressed in baculovirus infected Sf9 cells using biotinylated histone H3 peptide as substrate incubated for 15 mins followed by substrate addition and measured after 60 mins by AlphaScreen assay"}, "[3]": {"molecular_target": "Lysine-specific demethylase 6A (Homo sapiens, UniProt O15550)", "sequence (O15550 whole entry)": "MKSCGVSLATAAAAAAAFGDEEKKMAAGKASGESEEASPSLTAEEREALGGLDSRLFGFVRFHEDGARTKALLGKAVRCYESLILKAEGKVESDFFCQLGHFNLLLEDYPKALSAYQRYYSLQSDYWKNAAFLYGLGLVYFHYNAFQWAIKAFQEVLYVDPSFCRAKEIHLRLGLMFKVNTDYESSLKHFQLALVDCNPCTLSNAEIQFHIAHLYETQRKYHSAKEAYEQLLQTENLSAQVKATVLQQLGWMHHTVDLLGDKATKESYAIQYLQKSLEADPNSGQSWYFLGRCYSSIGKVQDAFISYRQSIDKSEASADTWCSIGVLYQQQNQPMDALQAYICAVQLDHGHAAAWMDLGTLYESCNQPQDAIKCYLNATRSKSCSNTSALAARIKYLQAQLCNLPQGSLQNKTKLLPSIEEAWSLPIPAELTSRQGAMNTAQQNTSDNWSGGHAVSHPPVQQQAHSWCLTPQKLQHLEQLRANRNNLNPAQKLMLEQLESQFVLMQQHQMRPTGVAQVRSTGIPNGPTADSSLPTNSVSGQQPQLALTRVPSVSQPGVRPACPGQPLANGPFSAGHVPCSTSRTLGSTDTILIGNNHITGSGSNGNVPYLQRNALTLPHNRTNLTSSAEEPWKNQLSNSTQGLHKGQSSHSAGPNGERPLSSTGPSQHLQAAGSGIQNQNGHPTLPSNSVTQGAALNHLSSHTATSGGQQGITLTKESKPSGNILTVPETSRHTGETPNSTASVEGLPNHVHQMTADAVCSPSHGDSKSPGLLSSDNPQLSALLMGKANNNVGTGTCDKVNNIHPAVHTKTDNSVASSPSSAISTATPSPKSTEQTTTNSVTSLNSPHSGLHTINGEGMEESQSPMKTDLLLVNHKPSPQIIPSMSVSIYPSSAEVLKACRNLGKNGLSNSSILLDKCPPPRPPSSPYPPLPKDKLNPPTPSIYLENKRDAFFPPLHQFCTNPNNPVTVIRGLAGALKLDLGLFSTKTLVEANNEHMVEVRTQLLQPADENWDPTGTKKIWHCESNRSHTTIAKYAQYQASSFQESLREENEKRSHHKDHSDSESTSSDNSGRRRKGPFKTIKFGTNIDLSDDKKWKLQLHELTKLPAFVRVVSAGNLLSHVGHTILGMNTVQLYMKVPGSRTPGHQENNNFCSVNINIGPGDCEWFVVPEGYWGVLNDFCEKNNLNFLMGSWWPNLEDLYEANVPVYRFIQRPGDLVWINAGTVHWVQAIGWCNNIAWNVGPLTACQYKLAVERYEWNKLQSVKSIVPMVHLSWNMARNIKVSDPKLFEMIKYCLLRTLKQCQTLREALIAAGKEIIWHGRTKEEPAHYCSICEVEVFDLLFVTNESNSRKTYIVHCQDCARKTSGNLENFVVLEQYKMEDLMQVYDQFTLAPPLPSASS", "assay": "Inhibition of UTX (unknown origin) using histone H3 peptide as substrate incubated for 30 mins followed by substrate addition by AlphaScreen assay"}, "[4]": {"assay": "Apparent permeability of the compound in pH 7.4 phosphate buffer solution at 0.5 mM incubated for 24 hrs under gentle shaking condition by HPLC-UV detector based PAMPA assay", "assay_type": "ADME", "method_in_brief": "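Parallel artificial membrane permeability assay (PAMPA); apparent permeability (Papp) reported in cm/s.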"}, "A-375 [5]": {"tested_on": "A-375", "assay": "Antiproliferative activity against human A375 cells incubated for 24 hrs by propidium iodide staining based flow cytometric analysis", "conditions": "A-375, 24 h"}, "A-375 [6]": {"tested_on": "A-375", "assay": "Cell cycle arrest in human A375 cells assessed as accumulation at G1 phase at 20 uM incubated for 24 hrs by propidium iodide staining-based flow cytometry (reference value: 59.63%)", "assay_type": "functional", "method_in_brief": "(§1)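 A375 melanoma cells exposed to compound at 1, 5, 10, 20, 40, 80 or 100 μM for 24 h. Cells were collected, fixed in iced 70% ethanol for 2 h and stained with propidium iodide. Cell-cycle distribution was read by flow cytometry, n = 3. […]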"}, "A-375 [7]": {"tested_on": "A-375", "assay": "Cell cycle arrest in human A375 cells assessed as accumulation at G1 phase at 40 uM incubated for 24 hrs by propidium iodide staining-based flow cytometry (reference value: 59.63%)", "assay_type": "functional", "method_in_brief": "as §1"}, "A-375 [8]": {"tested_on": "A-375", "assay": "Cell cycle arrest in human A375 cells assessed as accumulation at G1 phase at 80 uM incubated for 24 hrs by propidium iodide staining-based flow cytometry (reference value: 59.63%)", "assay_type": "functional", "method_in_brief": "as §1"}, "A-375 [9]": {"tested_on": "A-375", "assay": "Cell cycle arrest in human A375 cells assessed as accumulation at G1 phase at 100 uM incubated for 24 hrs by propidium iodide staining-based flow cytometry (reference value: 59.63%)", "assay_type": "functional", "method_in_brief": "as §1"}, "A-375 [10]": {"tested_on": "A-375", "assay": "Cell cycle arrest in human A375 cells assessed as accumulation at S phase at 20 uM incubated for 24 hrs by propidium iodide staining-based flow cytometry (reference value: 29.56%)", "assay_type": "functional", "method_in_brief": "as §1"}, "A-375 [11]": {"tested_on": "A-375", "assay": "Cell cycle arrest in human A375 cells assessed as accumulation at S phase at 40 uM incubated for 24 hrs by propidium iodide staining-based flow cytometry (reference value: 29.56%)", "assay_type": "functional", "method_in_brief": "as §1"}, "A-375 [12]": {"tested_on": "A-375", "assay": "Cell cycle arrest in human A375 cells assessed as accumulation at S phase at 80 uM incubated for 24 hrs by propidium iodide staining-based flow cytometry (reference value: 29.56%)", "assay_type": "functional", "method_in_brief": "as §1"}, "A-375 [13]": {"tested_on": "A-375", "assay": "Cell cycle arrest in human A375 cells assessed as accumulation at S phase at 100 uM incubated for 24 hrs by propidium iodide staining-based flow cytometry (reference value: 29.56%)", "assay_type": "functional", "method_in_brief": "as §1"}, "A-375 [14]": {"tested_on": "A-375", "assay": "Cell cycle arrest in human A375 cells assessed as accumulation at G2/M phase at 20 uM incubated for 24 hrs by propidium iodide staining-based flow cytometry (reference value: 10.81%)", "assay_type": "functional", "method_in_brief": "as §1"}, "A-375 [15]": {"tested_on": "A-375", "assay": "Cell cycle arrest in human A375 cells assessed as accumulation at G2/M phase at 40 uM incubated for 24 hrs by propidium iodide staining-based flow cytometry (reference value: 10.81%)", "assay_type": "functional", "method_in_brief": "as §1"}, "A-375 [16]": {"tested_on": "A-375", "assay": "Cell cycle arrest in human A375 cells assessed as accumulation at G2/M phase at 80 uM incubated for 24 hrs by propidium iodide staining-based flow cytometry (reference value: 10.81%)", "assay_type": "functional", "method_in_brief": "as §1"}, "A-375 [17]": {"tested_on": "A-375", "assay": "Cell cycle arrest in human A375 cells assessed as accumulation at G2/M phase at 100 uM incubated for 24 hrs by propidium iodide staining-based flow cytometry (reference value: 10.81%)", "assay_type": "functional", "method_in_brief": "as §1"}, "[18]": {"molecular_target": "T1, Lysine-specific demethylase 6B", "assay": "Inhibition of JMJD3 in human A375 cells assessed as reduction in decrease of the H3K27me2 level at 100 uM incubated for 24 hrs by Western blot analysis", "assay_type": "cell-based", "method_in_brief": "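A375 melanoma cells treated with 100 μM compound for 4 and 24 h, then lysed and run on SDS-PAGE. Western blot on nitrocellulose was probed with anti-H3K27me2 antibody.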"}}, "note": "pIC50: −log10 of the molar value. Calls of active or inactive are those of the source. The calls are words filed in the database; no cut-off is given here.", "data": [{"smiles": "Oc1ccc(O)c(-c2nc3ccccc3o2)c1", "values": [{"measurement": "inhibition", "setting": "[1]", "value": 90, "unit": "%"}, {"measurement": "pIC50", "setting": "[2]", "value": 5.92}, {"measurement": "pIC50", "setting": "[3]", "value": 4.59}, {"measurement": "Papp at 24 h, 500 µM", "setting": "[4]", "value": 0.912, "unit": "×10⁻⁶ cm/s"}, {"measurement": "pIC50", "setting": "A-375 [5]", "value": 4.61}, {"measurement": "Activity", "setting": "A-375 [6]", "value": 51.31, "unit": "%"}, {"measurement": "Activity", "setting": "A-375 [7]", "value": 24.14, "unit": "%"}, {"measurement": "Activity", "setting": "A-375 [8]", "value": 21.92, "unit": "%"}, {"measurement": "Activity", "setting": "A-375 [9]", "value": 16.62, "unit": "%"}, {"measurement": "Activity", "setting": "A-375 [10]", "value": 47.57, "unit": "%"}, {"measurement": "Activity", "setting": "A-375 [11]", "value": 61.05, "unit": "%"}, {"measurement": "Activity", "setting": "A-375 [12]", "value": 67.12, "unit": "%"}, {"measurement": "Activity", "setting": "A-375 [13]", "value": 73.38, "unit": "%"}, {"measurement": "Activity", "setting": "A-375 [14]", "value": 1.12, "unit": "%"}, {"measurement": "Activity", "setting": "A-375 [15]", "value": 14.81, "unit": "%"}, {"measurement": "Activity", "setting": "A-375 [16]", "value": 10.96, "unit": "%"}, {"measurement": "Activity", "setting": "A-375 [17]", "value": 10, "unit": "%"}, {"measurement": "inhibition", "setting": "[18]", "value": "Active"}]}, {"smiles": "O=C(O)c1ccc(O)c(-c2nc3ccccc3o2)c1", "values": [{"measurement": "inhibition", "setting": "[1]", "value": 27, "unit": "%"}]}, {"smiles": "Oc1ccccc1-c1nc2ccccc2s1", "values": [{"measurement": "inhibition", "setting": "[1]", "value": "inactive"}]}, {"smiles": "Oc1ccccc1-c1nc2ccccc2o1", "values": [{"measurement": "inhibition", "setting": "[1]", "value": 40, "unit": "%"}]}, {"smiles": "COc1cc2c(cc1-c1nc3ccccc3o1)OCO2", "values": [{"measurement": "inhibition", "setting": "[1]", "value": "inactive"}]}, {"smiles": "Oc1c(F)cc(F)cc1-c1nc2ccccc2o1", "values": [{"measurement": "inhibition", "setting": "[1]", "value": 20, "unit": "%"}]}]}
